From PMC10712300 (Protein and peptide letters, 2021)
Ends that are not written are not given here.

Columns and labels:
[1] = test system: RIN-m cells; experiment: LDH cytotoxicity assay; assay type: cell-based; settings: 48 h at 37°C; for LDH release / plasma membrane damage, peptide alone: 12.8 μM IAPP alone; for LDH cytotoxicity of hIAPP mixed with animal IAPP: 12.8 μM hIAPP + 12.8 μM animal IAPP (1:1)
Procedure, shortened: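 RIN-m cells were plated overnight and refed with RPMI-1640 + 10% FBS. HFIP-dried IAPPs were resuspended in the same medium by scraping and 30 s vortexing. Each IAPP was added at 12.8 μM, or hIAPP + animal IAPP 1:1, for 48 h at 37°C, 5% CO2. Spontaneous (water) and maximum (lysis buffer) release wells ran 45 min. Supernatant reaction: 30 min RT dark, then stop. A450/A620; % cytotoxicity by kit equation.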

[2] = test system: RIN-m cells; experiment: Cell morphology imaging; assay type: cell-based; settings: for RIN-m cell morphology, peptide alone: 12.8 μM IAPP alone (absence of hIAPP for animal variants); for RIN-m cell morphology, hIAPP mixed with animal IAPP: 12.8 μM hIAPP + animal IAPP, 1:1 ratio
[3] = test system: hIAPP aggregation / fibril formation; settings: cited from earlier work
[4] = cited from earlier work
[5] = AFM / amyloid fibril formation of an IAPP peptide by itself; assay type: physicochemical; settings: 37 μM hIAPP alone, 20 mM tris pH 7.40, 37°C, 40 min shaking, deposited onto mica
Procedure, shortened: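 HFIP stocks of peptide (0.125 mg/mL) were sonicated 10 min and held at −80°C. HFIP was removed under vacuum and peptide dissolved in 20 mM Tris pH 7.40. hIAPP was held at 37 μM, alone or with animal IAPP at 37 μM (1:1). Incubation: 37°C, 200 rpm, 40 min. Samples were spotted on fresh mica for 5 min, water-washed, dried, and imaged by AC-mode AFM without flattening.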

[6] = patients with type 1 diabetes taking hIAPP mimetic supplements; cited from earlier work

Substance | LDH release / plasma membrane damage, peptide alone [1] | LDH cytotoxicity of hIAPP mixed with animal IAPP [1] | RIN-m cell morphology, peptide alone [2] | RIN-m cell morphology, hIAPP mixed with animal IAPP [2] | inhibition of hIAPP aggregation (literature) [3] | independent aggregation, fibril formation and toxicity to living cells [4] | fibril formation of the peptide alone (AFM) [5] | average weight loss [6]
rat IAPP: synthetic naturally occurring rat variant of IAPP, non-amyloidogenic | very little effect on the cellular plasma membrane | increased the amount of cytotoxicity in the cell | did not cause significant changes to RIN-m morphology | many cells with a round shape and detached from the plate | modest inhibitors of hIAPP aggregation | does not independently aggregate, form fibrils, or show toxicity to living cells | – | –
Human Islet Amyloid Polypeptide (KCNTATCATQRLANFLVHSSNNFGAILSSTNVGSNTY; Islet amyloid polypeptide; UniProt P10997 34-70, looked up) [hIAPP, reference compound] | increased the release of LDH into the media | – | changes in cellular shape, formation of granular nuclear structures, and detachment of numerous cells from the plate surface | – | – | – | forms high-density plaques of fibrils | –
cat IAPP: synthetic naturally occurring cat variant of IAPP (KCNTATCATQRLANFLIRSSNNLGAILSPTNVGSNTY; ends and bridges not checked; cysteine pairing not given here; UniProt P12967 34-70, looked up) | some damage to the plasma membrane of the cells, but much less compared to hIAPP | decreased the toxicity of hIAPP and reduced the amount of damage to the plasma membrane | some rounding of cells and detaching from the plate | cells looking better than cells incubated with hIAPP alone | – | – | – | –
pramlintide | – | – | – | – | – | – | – | about 2 kg
